For assay [1], the target named is T1, Serotonin 1 (5-HT1) receptor (Rattus norvegicus, UniProt P28564+P30940+P19327+P28565). Nature of the assay: Binding affinity towards 5-hydroxytryptamine 1 receptor using [3H]5-HT as a radioligand from rat frontal cortex homogenates. The class given is tissue-based.
The subject of assay [2] is Rattus norvegicus. As to the kind of experiment: Minimum effective dose required to suppressing (MED) 5HIAA concentration in rat when administered sc. The class given is functional. The following applies: read-out: MED. The gist of the method: (§1)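 Male Wistar rats (~150 g). Compound in dilute HCl given sc at graded doses 1 h before decapitation. Whole-brain 5-HIAA measured by LC with electrochemical detection; serum corticosterone measured spectrofluorometrically. Minimum effective dose is the lowest dose giving a significant difference from control (P < 0.05).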

For assay [3], the target named is Serotonin 2 (5-HT2) receptor (Rattus norvegicus, UniProt P30994+P08909+P14842). Nature of the assay: Binding affinity at 5-hydroxytryptamine 2 receptor from rat frontal cortex homogenates by [3H]-spiperone displacement. The class given is tissue-based.
The subject of assay [4] is Rattus norvegicus. Nature of the assay: Minimum effective dose required to increase (MED) corticosterone in rat serum, sc. The class given is functional. The following applies: read-out: MED. A digest of the protocol:
as §1

Assay [5] can be described thus: (§2) Ratio of affinity towards 5-HT1 to 5-HT2 receptor. A digest of the protocol: (§3)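 Frontal cortex from male Wistar rats (140–160 g), homogenate pellet in 0.05 M Tris with 10 μM pargyline and 4 mM Ca²⁺, 250–350 μg protein/sample. 5-HT1: 2 nM [³H]-5-HT, nonspecific with 10 μM 5-HT. […] Eleven concentrations, 0.1–10 000 nM, in duplicate. IC50 from curve fitting of specific binding.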

The target in assay [6] is T1, Serotonin 1 (5-HT1) receptor. As to the kind of experiment: Binding affinity towards 5-hydroxytryptamine 1 receptor in rat frontal cortex homogenates using [3H]5-HT as a radioligand. It is filed as tissue-based. The gist of the method:
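Frontal cortex from male Wistar rats (140–160 g), pellet in 0.05 M Tris with 10 μM pargyline and 4 mM Ca²⁺, 250–350 μg protein/sample. 2 nM [³H]-5-HT; nonspecific binding with 10 μM 5-HT; specific binding = total minus nonspecific. Eleven test concentrations, 0.1–10 000 nM, in duplicate.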

The target is the same in assay [7]. As to the kind of experiment: Tested for its binding affinity towards 5-hydroxytryptamine 1 receptor in rat cortical membrane homogenates using radioligand ([3H]5-HT) binding assay. The class given is cell membranes. A digest of the protocol:
as §3

The nature of assay [8]: as §2. It is filed as functional. A digest of the protocol: as §3
The test system of assay [9] is Rattus norvegicus. Nature of the assay: Effect on 3,4-dihydroxyphenylacetic acid concentration in rat striatum, after 3 mg/kg sc administration. The class given is functional. The following applies: route subcutaneous. A digest of the protocol: (§4)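 Male Wistar rats (~150 g) were given drug or apomorphine HCl sc and decapitated 1 h later. Striatal DOPAC and HVA were quantified by LC with electrochemical detection. Results are mean ± SE, five rats/group, P < 0.05.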

Assay [10] relates to Rattus norvegicus. As to the kind of experiment: Effect on 3,4-dihydroxyphenylacetic acid concentration in rat striatum, after 10 mg/kg sc administration. The following applies: route subcutaneous. The class given is functional. The gist of the method:
as §4

For assay [11], the system named is Rattus norvegicus. Nature of the assay: Effect on homovanillic acid concentration in rat striatum, after 10 mg/kg sc administration. It is filed as functional. The following applies: route subcutaneous. The gist of the method: as §4
Assay [12] concerns Rattus norvegicus. As to the kind of experiment: Effect on homovanillic acid concentration in rat striatum, after 3 mg/kg sc administration. It is filed as functional. The following applies: route subcutaneous. A digest of the protocol:
as §4

The test system of assay [13] is Rattus norvegicus. Nature of the assay: Effect on homovanillic acid concentration in rat striatum, after 1 mg/kg sc administration. The following applies: route subcutaneous. It is filed as functional. A digest of the protocol: as §4
Assay [14] deals with Rattus norvegicus. As to the kind of experiment: Effect on 3,4-dihydroxyphenylacetic acid concentration in rat striatum, after 1 mg/kg sc administration. It is filed as functional. The following applies: route subcutaneous. A digest of the protocol: as §4
The species entered for assay [15] is Rattus norvegicus. As to the kind of experiment: Effect of fluoxetine on the elevation of serum corticosterone at a dose 100 ug/mL, No pretreatment. The class given is functional, organism-based. A digest of the protocol:
(§5)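 Rats got fluoxetine HCl (10 mg/kg, ip) or no pretreatment. 16 h later, drug (0.3 mg/kg, sc, dilute HCl) or p-chloroamphetamine HCl (2.5 mg/kg, ip) was given, with decapitation 1 h after. Serum corticosterone was measured spectrofluorometrically. Results are mean ± SE, five male Wistar rats/group, P < 0.05.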

The species entered for assay [16] is Rattus norvegicus. Nature of the assay: Effect of […] on the elevation of serum corticosterone at a dose 100 ug/mL No pretreatment. The class given is functional, organism-based. The gist of the method: (§6)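 Rats got p-chlorophenylalanine (300 mg/kg, ip) or no pretreatment. 24 h later, drug (0.3 mg/kg, sc, dilute HCl) or p-chloroamphetamine HCl (2.5 mg/kg, ip) was given, and rats were killed 1 h after. Serum corticosterone was measured spectrofluorometrically. Results are mean ± SE, five male Wistar rats/group.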

For assay [17], the species on record is Rattus norvegicus. As to the kind of experiment: Effect of fluoxetine on the elevation of serum corticosterone at a dose 100 ug/mL, Fluoxetine pretreament. It is filed as functional, organism-based. A digest of the protocol:
as §5

Assay [18] is filed under the species Rattus norvegicus. Nature of the assay: Effect of […] on the elevation of serum corticosterone at a dose 100 ug/mL PCPA pretreament. It is filed as functional, organism-based. The gist of the method: as §6

Experimental findings from ChEMBL document CHEMBL1124171, “Ergolines as selective 5-HT1 agonists” (J Med Chem, 1988) are described below.

A value given as a limit tells only on which side of the number the result lay.

Consider `CN1C[C@H](CO)C=C2c3cccc4c3[C@@H](CN4)C[C@H]21`, for which the IC50 was found to be 26 nM in assay [1] and 2650 nM in [3]. Also, the minimal effective dose in the assay with Rattus norvegicus [2] amounted to 1 mg/kg; in the assay on Rattus norvegicus [4], 0.1 mg/kg. In addition, the Selectivity ratio in assay [5] came out at 102.
On to `CSC[C@@H]1C=C2c3cccc4c3[C@@H](CN4)C[C@H]2N(C)C1`, for which the IC50 in assay [1] is listed as 20 nM; in assay [3], 1330 nM. The values for the minimal effective dose in the assay on Rattus norvegicus [2] and in the assay with Rattus norvegicus [4] were 0.1 mg/kg and 1 mg/kg, respectively. Further, in assay [5], the Selectivity ratio was 66.
`CC1=C[C@@H]2c3cccc4c3[C@@H](CN4)C[C@H]2N(C)C1`: the IC50 in [3] is recorded as 1850 nM; in assay [6], 130 nM. In assay [5], the Selectivity ratio was 14.
In the case of `C[C@@H]1C[C@@H]2c3cccc4c3[C@@H](CN4)C[C@H]2N(C)C1`, the results for the IC50 in assay [3] and in assay [6] were 4220 nM and 390 nM, respectively. For the same molecule, the Selectivity ratio in assay [5] was determined as 11.
For the molecule `C=C1C=C2c3cccc4c3[C@@H](CN4)C[C@H]2N(C)C1`, the IC50 turned out to be 80 nM in assay [1] and 3820 nM in assay [3]. The Selectivity ratio in [5] was 48.
In the same order, the values of `CN1C[C@H](CO)C[C@@H]2c3cccc4[nH]cc(c34)C[C@H]21` are 120 nM, 450 nM and 4.
`CC1=C[C@@H]2c3cccc4[nH]cc(c34)C[C@H]2N(C)C1` [AGROCLAVINE]: the IC50 in [3] amounted to 270 nM; in [7] it was 140 nM. Also, the Selectivity ratio in [5] is 2.
For `CN1C[C@H](CO)C=C2c3cccc4[nH]cc(c34)C[C@H]21`, the IC50 is reported as 160 nM in [3] and 15 nM in [7]. Also, the Selectivity ratio in [5] was determined as 11.
In the case of `C[C@H]1C=C2c3cccc4c3[C@@H](CN4)C[C@H]2N(C)C1`, the IC50 in assay [1] is 20 nM; in assay [3], above 1000 nM. The minimal effective dose with Rattus norvegicus [2] stood at 0.001 mg/kg; in the assay on Rattus norvegicus [4], 0.003 mg/kg. In assay [8], the Selectivity ratio is above 50.
Regarding `CCCN1C[C@H](C)C=C2c3cccc4c3[C@@H](CN4)C[C@H]21`, the IC50 in assay [3] was above 1000 nM; in assay [7] it was 240 nM. Also, in assay [5], the Selectivity ratio was above 5.
As for `CN1C[C@H](CC#N)C=C2c3cccc4c3[C@@H](CN4)C[C@H]21`, the minimal effective dose in the assay on Rattus norvegicus [2] and in the assay with Rattus norvegicus [4] was 0.1 mg/kg each time. In addition, the IC50 in assay [3] stood at 2120 nM; in assay [7], 20 nM. Besides, the Selectivity ratio in assay [5] turned out to be 106.
Consider `COC(=O)[C@@H]1C=C2c3cccc4c3[C@@H](CN4)C[C@H]2N(C)C1`, for which the IC50 was found to be 1620 nM in assay [3] and 40 nM in assay [7]. Besides, in [5], the Selectivity ratio was found to be 40.
With `C[C@@H]1C=C2c3cccc4[nH]cc(c34)C[C@H]2N(C)C1`, the IC50 in [3] is reported as 110 nM; in assay [7] it was 5 nM. Further, in [5], the Selectivity ratio turned out to be 22.
Regarding `CN1CCc2cccc3c2[C@H]1Cc1ccc(O)c(O)c1-3` [APOMORPHINE], the DOPAC with Rattus norvegicus [9] was 2.33; with Rattus norvegicus [10], 1.73; with Rattus norvegicus [14] it was 2.97. For the same molecule, the figures for the HVA with Rattus norvegicus [11], in the assay with Rattus norvegicus [12] and in the assay with Rattus norvegicus [13] were 0.91, 1.14 and 1.59, respectively.
In the case of `CC(N)Cc1ccc(Cl)cc1` (configuration not stated), the Serum corticosterone in the assay listed under Rattus norvegicus [15] was 69.4 µg/mL; in the assay filed under Rattus norvegicus [16], 51.1 µg/mL; in the assay listed under Rattus norvegicus [17], 29.5 µg/mL; in the assay listed under Rattus norvegicus [18], 14.9 µg/mL.
`CN1C[C@H](CSc2ccccn2)C=C2c3cccc4c3[C@@H](CN4)C[C@H]21`: the IC50 in assay [3] turned out to be 110 nM; in [7] it was 3 nM. For the same molecule, the Selectivity ratio in [5] came to 28.
The like results for `C[C@@H]1C=C2c3cccc4c3[C@H](C[C@H]2N(C)C1)CN4C` were, in that order, 1250 nM, 160 nM and 8.
The like results for `C[C@H]1C=C2c3cccc4[nH]cc(c34)C[C@H]2N(C)C1` were, in that order, 130 nM, 80 nM and 1.
The like results for `CN1C[C@H](CSc2ccccc2)C=C2c3cccc4c3[C@@H](CN4)C[C@H]21` were, in that order, 210 nM, 8 nM and 26.
With `C=C1C=C2c3cccc4[nH]cc(c34)C[C@H]2N(C)C1`, the half-maximal inhibitory concentration (IC50) in assay [3] was 140 nM; in assay [7], 20 nM. Also, the Selectivity ratio in assay [5] was determined as 7.
